This is an account of results in PubChem BioAssay AID504859 (Broad Institute, 2011).

Molecules are shown by their SMILES. The source made the active and inactive calls.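 Rule for the calls: active = tumorsphere count inhibition of at least 15% in the mean or in any single replicate; inactive = the rest.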

The test deals with SUM159 tumorsphere formation, imaging, 9 days. Briefly: inhibition of SUM159 tumorsphere formation, confirmation, orthogonal assay for breast cancer stem cell project, imaging, single point, dry powder, set 2 (AID 504859). Particulars: at 20 µM; active compounds read high. In short, it runs like this:
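Assay system: SUM159 tumorsphere culture; input: 1000 cells per well; compound dosing: single point, 200 nL test compound pinned per well; times: culture incubation at 37 °C under 5% CO2; detection: 2x transmitted-light imaging, 9 sites; plate: Low-attachment multiwell plate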
Regarding `Cc1csc(NC(=O)c2ccc(COc3ccccc3F)o2)n1`, the inhibition (as a rule, the relative decrease from the control value, in per cent) is 1.67% (inactive).
For `Cc1csc(NC(=O)c2ccc(COc3ccccc3)o2)n1` the value was 19.1%; for `CC(C)c1ccc(/C=C/C(=O)NC2=NCCS2)cc1`, 15.4%.
For `O=C(NC1CCCC1)c1ccc(COc2ccccc2)o1` the value was 11% (inactive); for `CCc1ccc(/C=C/C(=O)NC2=NCCS2)cc1`, 0.128% (inactive); for `O=C(/C=C/c1ccc(Cl)c(Cl)c1)NC1=NCCS1`, 2.48% (inactive).
For the compound `O=C(/C=C/c1ccc(-c2ccccc2)cc1)NC1=NCCS1`, the inhibition is 20.5%.
On to `Cc1csc(NC(=O)c2ccc(COc3cccc(OC(F)(F)F)c3)o2)n1`, for which the inhibition was -1.1% (inactive).
Take `Cc1csc(NC(=O)c2ccc(COc3cccc(Cl)c3)o2)n1`: the inhibition was 5.07% (inactive).
In the case of `COc1ccc(/C=C/C(=O)NC2=NCCS2)c(OC)c1` it was 3.49% (inactive).
In the case of `Cc1ccc(/C=C/C(=O)NC2=NCCS2)cc1` it was -19.9% (inactive).
